Laboratory results published in ChEMBL document CHEMBL2380225, “Chalcones, inhibitors for topoisomerase I and cathepsin B and L, as potential anti-cancer agents” (Bioorg Med Chem Lett, 2013).

Assays:
[1] = molecular target: DNA topoisomerase 2-alpha (Homo sapiens) (UniProt P11388); experiment: Inhibition of human topoisomerase 2 at 100 uM relative to control
In short: (§1)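 Supercoiled DNA relaxation assay with human topoisomerase I or II (Topogen). Compounds were tested at final 100 and 20 μM. Percent inhibition was derived from the inhibition ratio by image analysis and expressed as the mean of triplicate experiments.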

[2] = molecular target: T1, DNA topoisomerase 1 (Homo sapiens) (UniProt P11387); experiment: Inhibition of human topoisomerase 1 at 100 uM relative to control; in short: as §1
T1 sequence (whole entry): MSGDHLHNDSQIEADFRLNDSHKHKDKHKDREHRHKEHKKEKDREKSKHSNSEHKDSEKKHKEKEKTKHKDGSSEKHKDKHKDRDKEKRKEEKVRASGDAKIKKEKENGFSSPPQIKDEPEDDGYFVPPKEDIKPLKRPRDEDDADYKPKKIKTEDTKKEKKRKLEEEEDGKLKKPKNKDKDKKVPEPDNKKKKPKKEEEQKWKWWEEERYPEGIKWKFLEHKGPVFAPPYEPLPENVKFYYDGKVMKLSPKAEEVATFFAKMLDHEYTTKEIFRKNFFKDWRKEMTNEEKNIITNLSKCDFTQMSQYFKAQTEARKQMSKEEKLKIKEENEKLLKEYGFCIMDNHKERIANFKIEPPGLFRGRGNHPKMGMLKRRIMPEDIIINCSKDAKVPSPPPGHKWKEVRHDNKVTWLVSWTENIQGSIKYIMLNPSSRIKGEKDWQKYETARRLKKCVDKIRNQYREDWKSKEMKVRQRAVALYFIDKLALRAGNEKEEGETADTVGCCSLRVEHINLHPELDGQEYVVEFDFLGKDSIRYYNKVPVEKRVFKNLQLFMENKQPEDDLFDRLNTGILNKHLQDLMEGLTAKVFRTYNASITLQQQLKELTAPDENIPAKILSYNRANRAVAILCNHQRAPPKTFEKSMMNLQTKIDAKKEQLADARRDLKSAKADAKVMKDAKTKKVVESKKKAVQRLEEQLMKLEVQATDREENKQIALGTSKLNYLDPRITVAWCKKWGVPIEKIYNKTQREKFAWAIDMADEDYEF

[3] = molecular target: T1, DNA topoisomerase 1 (Homo sapiens); experiment: Inhibition of human topoisomerase 1 at 20 uM relative to control; in short: as §1
T47D = experiment: Cytotoxicity against human T47D cells by MTT assay; assay type: functional, cell-based
In short: (§2)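 MTT viability assay on T47D (breast ductal carcinoma) and SNU638 (gastric cancer) human cell lines. IC50 reported as mean ± SD of three separate experiments, each run in triplicate.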

[4] = molecular target: DNA topoisomerase 2-alpha (Homo sapiens) (UniProt P11388); experiment: Inhibition of human topoisomerase 2 at 20 uM relative to control; in short: as §1
SNU-638 = experiment: Cytotoxicity against human SNU638 cells by MTT assay; assay type: functional, cell-based; in short: as §2
Procathepsin L = Procathepsin L (Homo sapiens, UniProt P07711); experiment: Inhibition of cathepsin L (unknown origin) using Z-FR-AMC as substrate after 30 mins by fluorescence assay
Chain of Procathepsin L (P07711 whole entry): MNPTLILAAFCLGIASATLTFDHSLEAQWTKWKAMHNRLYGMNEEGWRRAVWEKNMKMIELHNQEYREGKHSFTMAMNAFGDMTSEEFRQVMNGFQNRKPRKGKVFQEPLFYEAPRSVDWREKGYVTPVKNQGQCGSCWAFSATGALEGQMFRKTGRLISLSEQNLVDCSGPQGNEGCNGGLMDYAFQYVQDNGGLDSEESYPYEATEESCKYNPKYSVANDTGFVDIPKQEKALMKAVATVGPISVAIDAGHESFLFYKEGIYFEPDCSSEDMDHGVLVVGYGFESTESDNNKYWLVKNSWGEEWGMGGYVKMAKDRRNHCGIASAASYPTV
In short: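 Calbiochem cathepsin L (4 nM) was reductively pre-activated for 30 min at 37 °C in 0.1 M NaOAc-HCl, 1 mM EDTA, 0.1% β-mercaptoethanol, pH 5.5. Reaction started with compound plus 20 μM Z-FR-AMC and ran 30 min at room temperature. Fluorescence read at 360 nm excitation / 450 nm emission. IC50 is the mean ± SD of triplicate runs.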

Cathepsin B = Cathepsin B (Homo sapiens, UniProt P07858); experiment: Inhibition of cathepsin B (unknown origin) using RR-AMC as substrate after 30 mins by fluorescence assay

Chain of DNA topoisomerase 2-alpha (Homo sapiens) (P11388 whole entry): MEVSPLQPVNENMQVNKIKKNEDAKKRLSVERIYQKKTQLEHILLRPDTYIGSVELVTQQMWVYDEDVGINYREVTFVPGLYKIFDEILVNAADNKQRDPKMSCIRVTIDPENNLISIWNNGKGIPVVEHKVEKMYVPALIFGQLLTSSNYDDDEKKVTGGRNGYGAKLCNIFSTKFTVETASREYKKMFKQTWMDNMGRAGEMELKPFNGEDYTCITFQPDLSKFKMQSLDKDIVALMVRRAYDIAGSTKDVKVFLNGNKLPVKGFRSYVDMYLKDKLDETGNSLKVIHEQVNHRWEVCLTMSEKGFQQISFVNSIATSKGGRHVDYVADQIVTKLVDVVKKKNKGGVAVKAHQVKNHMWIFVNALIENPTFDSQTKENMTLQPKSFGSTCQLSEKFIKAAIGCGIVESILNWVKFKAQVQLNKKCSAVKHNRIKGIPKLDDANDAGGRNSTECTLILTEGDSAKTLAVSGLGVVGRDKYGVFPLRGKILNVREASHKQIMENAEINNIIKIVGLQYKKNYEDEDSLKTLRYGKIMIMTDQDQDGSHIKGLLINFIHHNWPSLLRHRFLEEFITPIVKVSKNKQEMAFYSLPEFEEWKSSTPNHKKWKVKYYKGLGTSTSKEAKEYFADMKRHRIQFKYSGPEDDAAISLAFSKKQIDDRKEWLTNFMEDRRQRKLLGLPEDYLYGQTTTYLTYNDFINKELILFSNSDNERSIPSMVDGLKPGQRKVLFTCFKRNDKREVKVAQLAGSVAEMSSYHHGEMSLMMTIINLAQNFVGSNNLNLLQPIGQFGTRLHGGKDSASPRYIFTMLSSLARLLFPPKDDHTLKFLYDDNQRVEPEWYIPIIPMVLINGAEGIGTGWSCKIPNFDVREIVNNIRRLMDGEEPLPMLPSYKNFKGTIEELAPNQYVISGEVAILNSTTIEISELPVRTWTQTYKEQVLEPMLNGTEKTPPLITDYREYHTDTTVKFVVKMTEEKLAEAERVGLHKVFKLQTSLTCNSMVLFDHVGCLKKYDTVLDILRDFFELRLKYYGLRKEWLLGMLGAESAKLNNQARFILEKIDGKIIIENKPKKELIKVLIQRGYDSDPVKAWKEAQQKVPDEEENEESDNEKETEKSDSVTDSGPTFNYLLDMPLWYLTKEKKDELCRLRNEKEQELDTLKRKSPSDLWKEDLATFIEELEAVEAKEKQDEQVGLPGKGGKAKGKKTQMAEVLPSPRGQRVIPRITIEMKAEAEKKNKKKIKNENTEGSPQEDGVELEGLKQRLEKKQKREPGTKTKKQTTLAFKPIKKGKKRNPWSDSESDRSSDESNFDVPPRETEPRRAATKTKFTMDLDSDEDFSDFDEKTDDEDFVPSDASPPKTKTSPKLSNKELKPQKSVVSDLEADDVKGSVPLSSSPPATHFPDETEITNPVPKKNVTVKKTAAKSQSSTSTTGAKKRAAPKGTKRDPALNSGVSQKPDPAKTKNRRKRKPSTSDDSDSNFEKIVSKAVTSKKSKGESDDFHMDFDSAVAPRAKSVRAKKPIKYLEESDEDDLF

| SMILES | inhibition [1] [%] | inhibition [2] [%] | inhibition [3] [%] | IC50 (T47D) [µM] | inhibition [4] [%] | IC50 (SNU-638) [µM] | IC50 (Procathepsin L) [µM] | IC50 (Cathepsin B) [µM] |
| --- | --- | --- | --- | --- | --- | --- | --- | --- |
| O=C(/C=C/c1ccc(N2CCCC2)cc1)c1ccc([N+](=O)[O-])cc1 | 96.1 | 91.1 | 77.6 | 21.3 | 15.3 | > 25 | 9.42 | 29 |
| COc1ccc(/C=C/C(=O)c2ccc(O)cc2O)cc1Br | 2.4 | 73.2 | 8.2 | 1.05 |  | 2.89 | 67.5 | > 100 |
| CC[C@@]1(O)C(=O)OCc2c1cc1n(c2=O)Cc2cc3ccccc3nc2-1 [CAMPTOTHECIN] |  |  |  | 0.07 |  | 0.28 |  |  |
| COc1cc([C@@H]2c3cc4c(cc3[C@@H](O[C@@H]3O[C@@H]5CO[C@@H](C)O[C@H]5[C@H](O)[C@H]3O)[C@H]3COC(=O)[C@H]23)OCO4)cc(OC)c1O [ETOPOSIDE] |  |  |  | 4.98 |  | 2.57 |  |  |
| COc1cccc2c1C(=O)c1c(O)c3c(c(O)c1C2=O)C[C@@](O)(C(=O)CO)C[C@@H]3O[C@H]1C[C@H](N)[C@H](O)[C@H](C)O1 [DOXORUBICIN] |  |  |  | 2.91 |  | 0.84 |  |  |
| COc1cc(O)ccc1C(=O)/C=C/c1ccc(F)cc1 | 0 | 86.1 | 61.6 | > 25 |  | > 25 | 91.2 | > 100 |
| COc1ccc(C(=O)/C=C/c2ccc(OC)c(Br)c2)c(O)c1 | 1 | 5 | 3.8 |  |  |  | 45.3 | > 100 |
| O=C(/C=C/c1ccc(N2CCCC2)cc1)c1ccc(F)cc1 | 0 | 90.6 | 73.1 | > 25 |  | > 25 | 56.5 | 54.3 |
| O=C(/C=C/c1ccc(F)cc1)c1ccc(O)cc1O | 42.2 | 80.2 | 56.7 | 8.31 | 12.6 | 9.43 | > 100 | > 100 |
| O=C(/C=C/c1ccc(N2CCCC2)cc1)c1ccc(O)cc1 | 96.8 | 74.7 | 60 | 1.37 | 19.1 | 0.62 | 3.15 | 1.81 |
| COc1cc(O)ccc1/C=C/C(=O)c1ccc(N)cc1 | 0 | 0.8 |  |  |  |  | 32.9 | 76.5 |
| COc1ccc(C(=O)/C=C/c2ccc(F)cc2)c(O)c1 | 0 | 81.2 | 60 | 21.9 |  | 18.4 | 98.7 | > 100 |
| COc1cc(O)ccc1/C=C/C(=O)c1ccc(O)cc1 [ECHINATIN] | 1.6 | 88.9 | 2.1 | 12.1 |  | 10.4 | 30.3 | 57.7 |
| COc1ccc(/C=C/C(=O)c2ccc(O)cc2)cc1Br | 1.2 | 24.8 | 6.6 |  |  |  | 29.8 | > 100 |
| COc1ccc(/C=C/C(=O)c2ccco2)cc1Br | 24.7 | 92 | 8.8 | 10.9 | 0 | 4.29 | > 100 | > 100 |
| O=C(/C=C/c1ccc(F)cc1)c1ccc(O)cc1 | 0 | 50.9 | 18 | 13.8 |  | 5.54 | > 100 | > 100 |
| COc1cc(O)ccc1/C=C/C(=O)c1ccc(NC(C)=O)cc1 | 0 | 100 | 17.3 | 12.3 |  | 17.4 | 39.3 | 46.8 |
| COc1ccc(/C=C/C(=O)c2cccs2)cc1Br | 5.8 | 74.4 | 2.1 | 21.9 |  | 16.6 | > 100 | > 100 |
| COc1cc(O)ccc1/C=C/C(=O)c1ccc(F)cc1 | 0.7 | 95.8 | 9.5 | 8.51 |  | 6.3 | 73.2 | 95.1 |
| O=C(/C=C/c1ccc(N2CCCC2)cc1)c1ccc(O)cc1O | 0 | 87.1 | 64.4 | 6.99 |  | 5.77 | 4.72 | 28.7 |
| COc1ccc(/C=C/C(=O)c2ccc(F)cc2)cc1Br | 48.7 | 76.5 | 20.1 | > 25 | 0 | > 25 | > 100 | > 100 |
